Laboratory results reported in ChEMBL document CHEMBL1127085, “Derivatives of 2-(dipropylamino)tetralin: effect of the C8-substituent on the interaction with 5-HT1A receptors” (J Med Chem, 1993).

Legend:
[1] = molecular target: T1, 5-hydroxytryptamine receptor 1A (Rattus norvegicus, UniProt P19327); assay: Binding affinity of 5-hydroxytryptamine 1A receptor using [3H]-8-OH-DPAT as radioligand.
T1 sequence (P19327 whole entry): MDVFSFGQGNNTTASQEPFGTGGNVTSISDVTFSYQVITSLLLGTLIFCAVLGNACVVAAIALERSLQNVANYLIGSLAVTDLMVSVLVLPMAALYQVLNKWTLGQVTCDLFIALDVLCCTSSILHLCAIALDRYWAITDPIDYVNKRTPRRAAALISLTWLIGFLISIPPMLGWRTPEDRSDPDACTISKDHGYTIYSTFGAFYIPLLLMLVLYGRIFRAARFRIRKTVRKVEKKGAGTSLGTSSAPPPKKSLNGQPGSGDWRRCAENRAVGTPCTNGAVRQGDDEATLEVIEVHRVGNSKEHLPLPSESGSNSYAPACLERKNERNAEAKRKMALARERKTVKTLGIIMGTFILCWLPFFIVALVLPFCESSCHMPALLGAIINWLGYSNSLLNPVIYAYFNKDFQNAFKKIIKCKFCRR
Method in brief: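 Membranes from cortex and hippocampus of male Sprague-Dawley rats, pooled from at least six rats, preincubated with 10 µM pargyline. Assay used 2 nM [3H]-8-OH-DPAT, test compound at 1-300 nM and 5 mg/mL tissue in 50 mM Tris-HCl with 4.0 mM CaCl2 and 5.7 mM ascorbate, pH 7.5. Incubated 10 min at 37 °C, filtered on GF/B, scintillation counted.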

[2] = molecular target: T2, Dopamine receptor (Rattus norvegicus) (UniProt P25115+P19020+P30729+P18901+P61169); assay: Effect of accumulation of DOPA in rat striatum at the dose of 32 umol/kg; assay type: functional, tissue-based
Method in brief: (§1)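 Test compound given sc in 0.9% NaCl. NSD 1015 (287 µmol/kg sc) given 30 min later to inhibit aromatic L-amino acid decarboxylase; rats decapitated after a further 30 min. Hippocampus and striatum stored at -40 °C for up to 1 week. Perchloric acid homogenates with α-methyl-5-hydroxytryptophan internal standard; 5-HTP and DOPA measured by HPLC-EC. Percent of control, means ± SEM; ANOVA with Tukey test.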

[3] = test system: Rattus norvegicus; assay: Effect of DOPA accumulation in rat striatum at the dose of 32 umol/kg; assay type: functional; method in brief: as §1
[4] = molecular target: T3, 5-hydroxytryptamine receptor 1A (Rattus norvegicus) (UniProt P19327); assay: Induction of clear-cut 5-HT motor syndrome in reserpine (5 mg/Kg, sc) pretreated rats at the dose of 32 uM/Kg; assay type: functional, organism-based
T3 sequence (whole entry): T1 sequence (P19327 whole entry)

[5] = test system: Rattus norvegicus; assay: Antagonistic effect on 5-HT syndrome or behavior of rat at the dose of 32 umol/kg with saline; assay type: functional
Method in brief: (§2)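 Compound (32 µmol/kg sc) or saline injected 10 min before (R)-8-OH-DPAT (1.0 µmol/kg sc). Flat body posture, forepaw treading and hindlimb abduction scored during 30 min of observation. Results as number of rats showing the behaviour out of number tested; Fisher's exact probability test.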

[6] = test system: Rattus norvegicus; assay: Antagonistic effect on 5-HT syndrome or behavior of rat induced by (R)-8-hydroxy-DPAT at the dose of 32 and 1.0 umol/kg; assay type: functional; method in brief: as §2
[7] = test system: Rattus norvegicus; assay: Antagonistic effect on body temperature of rat induced by (R)-1 at the dose of 32 and 1.0 umol/kg of compound (R)-1; assay type: functional
Method in brief: (§3)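 Compound (32 µmol/kg sc) or saline injected 10 min before (R)-8-OH-DPAT (1.0 µmol/kg sc). Colonic temperature taken before injection and 30 min later; result is the change from the preinjection value. One-way ANOVA with Tukey HSD test.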

[8] = test system: Rattus norvegicus; assay: Antagonistic effect on body temperature of rat induced by (R)-1 at the dose of 32 umol/kg with saline; assay type: functional; method in brief: as §3
[9] = test system: Rattus norvegicus; assay: Induction of clear-cut 5-HT motor syndrome in normal rats at the dose of 1 uM/Kg; assay type: functional
[10] = test system: Rattus norvegicus; assay: Induction of clear-cut 5-HT motor syndrome in reserpine (5 mg/Kg, sc) pretreated rats at the dose of 1 uM/Kg; assay type: functional
[11] = molecular target: T3, 5-hydroxytryptamine receptor 1A (Rattus norvegicus); assay: 5-HT (serotonin) turnover in rat hippocampus; assay type: functional, tissue-based
Method in brief: (§4)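 Rats given compound sc in 0.9% NaCl (screening dose typically 32 µmol/kg); decapitated about 30 min after dosing. Hippocampus and corpus striatum dissected and frozen. Perchloric acid homogenates analysed by HPLC with electrochemical detection. Turnover taken as 5-HIAA/5-HT or DOPAC/DA, expressed as percent of saline control. Means ± SEM; n = 5-7 controls, 4-6 treated. ANOVA with Tukey test.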

[12] = molecular target: T2, Dopamine receptor (Rattus norvegicus); assay: Dopamine (DA) turnover in rat corpus striatum; assay type: functional, tissue-based; method in brief: as §4
[13] = test system: Rattus norvegicus; assay: Change in body temperature of rats upon administration after 30 minutes; assay type: functional
Method in brief: (§5)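 Colonic temperature taken with an electrical thermometer probe 3.5 cm deep, before and 30 min after sc injection in saline. Change reported in °C as mean ± SEM; animal numbers as in the cage-leaving test. ANOVA with Tukey test.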

[14] = molecular target: T3, 5-hydroxytryptamine receptor 1A (Rattus norvegicus); assay: Number of rats displaying the 5-HT syndrome or leaving the cage out of the number of rats tested; assay type: functional
[15] = test system: Rattus norvegicus; assay: Induction of clear-cut 5-HT motor syndrome in normal rats at the dose of 32 umol/kg; assay type: functional
[16] = molecular target: T3, 5-hydroxytryptamine receptor 1A (Rattus norvegicus); assay: Antagonistic effect on 5-HT syndrome or behavior of rat induced by (R)-1 at the dose of 32 and 1.0 umol/kg of compound (R)-1; assay type: functional; method in brief: as §2
[17] = molecular target: T3, 5-hydroxytryptamine receptor 1A (Rattus norvegicus); assay: Induction of clear-cut 5-HT motor syndrome in normal rats at the dose of 32 micro mol/kg; assay type: functional
[18] = species: Rattus norvegicus; assay: Dopamine (DA) turnover in rat corpus striatum (p<0.01); assay type: functional; method in brief: as §4
[19] = test system: Rattus norvegicus; assay: Change in body temperature of rats upon administration after 30 minutes (p<0.01); assay type: functional; method in brief: as §5
[20] = molecular target: T3, 5-hydroxytryptamine receptor 1A (Rattus norvegicus); assay: Induction of clear-cut 5-HT motor syndrome in reserpine (5 mg/kg, sc) pretreated rats at the dose of 32 micro mol/kg; assay type: functional, organism-based
[21] = test system: Rattus norvegicus; assay: Induction of clear-cut 5-HT motor syndrome in reserpine (5 mg/Kg, sc) pretreated rats at the dose of 10 uM/Kg; assay type: functional
[22] = molecular target: T3, 5-hydroxytryptamine receptor 1A (Rattus norvegicus); assay: Effect of 5-HT accumulation in rat hippocampus at the dose of 32 umol/kg (p<0.01); assay type: functional, tissue-based; method in brief: as §1
[23] = molecular target: T3, 5-hydroxytryptamine receptor 1A (Rattus norvegicus); assay: 5-HT (serotonin) turnover in rat hippocampus (p<0.01); assay type: functional, tissue-based
Method in brief: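 Rats dosed sc (screening dose typically 32 µmol/kg, in 0.9% NaCl, 2 mL/kg); decapitated 5-10 min after the 30-min rating, […]. Hippocampus dissected and frozen. 5-HIAA/5-HT ratio measured by HPLC with electrochemical detection (+0.85 V) after perchloric acid homogenisation. Reported as percent of saline control, mean ± SEM, n = 4-6 per group; ANOVA with Tukey test.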

[24] = test system: Rattus norvegicus; assay: Effect of DOPA accumulation in rat striatum at the dose of 32 umol/kg (p<0.1); assay type: functional; method in brief: as §1
[25] = test system: Rattus norvegicus; assay: Induction of clear-cut 5-HT motor syndrome in normal rats at the dose of 10 uM/Kg; assay type: functional

SMILES	Ki [1] [nM]	Turnover [11]	Turnover [12]	Temperature [13]	No. of rats [14]	Behavioral effect [20]	also measured
CCCN(CCC)C1CCc2cccc(C(=O)OC)c2C1 (racemic)	2.4						Accumulation [2]: 81; Accumulation [3]: 59; Behavioral effect [4]: 4
CCCN(CCC)[C@H]1CCc2c(F)ccc(O)c2C1							Effect [5]: 0; Effect [6]: 0; Temperature [7]: -0.76; Temperature [8]: -0.02
CCCN(CCC)[C@H]1CCc2cccc(C(C)=O)c2C1		71	111	-2.1	0		Behavioral effect [9]: 4; Behavioral effect [10]: 4
CCCN(CCC)[C@H]1CCc2cccc(OS(=O)(=O)C(F)(F)F)c2C1		84	104	0.5	1		Behavioral effect [15]: 0; Effect [16]: 4; Temperature [7]: -3.18
CCCN(CCC)C1CCc2cccc(C(C)=O)c2C1 (racemic)	0.9						Behavioral effect [10]: 4
CCCN(CCC)[C@H]1CCc2ccccc2C1		104			5	0	Behavioral effect [17]: 5; Turnover [18]: 62; Temperature [19]: -1.6
CCCCC(=O)c1cccc2c1CC(N(CCC)CCC)CC2 (racemic)	19						Behavioral effect [4]: 4
CCCN(CCC)[C@@H]1CCc2cccc(C#N)c2C1	19						Behavioral effect [21]: 3
CCCN(CCC)C1CCc2cccc(C)c2C1 (racemic)	42						
C#Cc1cccc2c1C[C@H](N(CCC)CCC)CC2	22		78		0	4	Accumulation [2]: 59; Accumulation [22]: 43; Behavioral effect [17]: 4; Turnover [23]: 73; Temperature [19]: -1.6; Accumulation [24]: 50
CCCN(CCC)[C@H]1CCc2cccc(C(=O)OC)c2C1		59	98	-2.5	0		Behavioral effect [25]: 4; Behavioral effect [21]: 4
CCCN(CCC)[C@@H]1CCc2cccc(-c3ccccc3)c2C1		98	85		3	0	Behavioral effect [17]: 0; Effect [16]: 4; Temperature [7]: -3.68; Temperature [19]: 0.3
CCCN(CCC)[C@@H]1CCc2ccccc2C1					4	4	Behavioral effect [15]: 4; Turnover [23]: 51; Turnover [18]: 77; Temperature [19]: -1.4
CCCN(CCC)[C@H]1CCc2cccc(-c3ccccc3)c2C1		98	99	0.6	4	0	Behavioral effect [17]: 0; Effect [16]: 4; Temperature [7]: -2.58
CCCN(CCC)[C@@H]1CCc2cccc(C(=O)OC)c2C1		63	90	-2.3	0		Behavioral effect [25]: 4; Behavioral effect [21]: 4
